Measurements published in ChEMBL document CHEMBL1150326 (Bioorg Med Chem, 2008).
The source made the active and inactive calls. No cut-off for these calls is given here.

Tests used:
CCRF-CEM [1] = assay: Selectivity ratio of IC50 for taxol-resistant human CCRF-CEM cells to IC50 for human CCRF-CEM cells; assay type: functional
Outline: (§1)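 Fold resistance: IC50 in the taxol- or vinblastine-resistant CCRF-CEM subline divided by the IC50 in parent CCRF-CEM.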

MX1 [2] = assay: Cytotoxicity against human MX1 cells after 72 hrs by SRB assay; assay type: functional, cell-based; conditions: MX1, 72 h
Outline: (§2)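 Solid tumour cells (breast MX-1, colon HCT116) exposed for 72 h. Growth measured by SRB assay. IC50 obtained by median-effect plot from six or seven concentrations, in duplicate or triplicate.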

CCRF-CEM [3] = assay: Cytotoxicity against human CCRF-CEM cells after 72 hrs by XTT assay; assay type: functional, cell-based
Outline: (§3)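 Leukaemic CCRF-CEM cells and their taxol- and vinblastine-resistant sublines exposed for 72 h. XTT assay read at 450 and 630 nm after 6 h with phenazine methosulfate-XTT at 37 °C. IC50 obtained by the median-effect principle from six or seven concentrations, in duplicate or triplicate.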

CCRF-CEM [4] = assay: Cytotoxicity against vinblastine-resistant human CCRF-CEM cells after 72 hrs by XTT assay; assay type: functional, cell-based; outline: as §3
HCT-116 = assay: Cytotoxicity against human HCT116 cells after 72 hrs by SRB assay; assay type: functional, cell-based; conditions: HCT-116, 72 h; outline: as §2
CCRF-CEM [5] = assay: Selectivity ratio of IC50 for vinblastine-resistant human CCRF-CEM cells to IC50 for human CCRF-CEM cells; assay type: functional; outline: as §1
CCRF-CEM [6] = assay: Cytotoxicity against taxol-resistant human CCRF-CEM cells after 72 hrs by XTT assay; assay type: functional, cell-based; outline: as §3
MX1 [7] = assay: Antitumor activity in human MX1 cells xenografted mouse assessed as complete tumor suppression at 50 mg/kg, iv administered in Q2D x 8 schedule; assay type: functional, organism-based; parameters: dose 50 mg/kg
MX1 [8] = assay: Antitumor activity in human MX1 cells xenografted mouse assessed as complete tumor remission at 50 mg/kg, iv administered in Q2D x 8 schedule; assay type: functional, organism-based; parameters: dose 50 mg/kg
Mus musculus [9] = assay: Toxicity against human MX1 cells xenografted mouse assessed as body weight loss at 50 mg/kg, iv administered in Q2D x 8 schedule; assay type: organism-based; parameters: dose 50 mg/kg, route intravenous; conditions: in vivo
Outline: (§4)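 Nude nu/nu male mice (8 weeks or older, 22 g or more) carrying xenografts, given i.v. tail-vein injections in DMSO/Tween 80/saline vehicle, n = 3. Host toxicity taken as body weight change from the initial pretreatment weight, tracked through and after dosing.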

[10] = Chemical stability assessed as half life at 1 mg in DMSO/Tween 80/normal saline solution; assay type: physicochemical
Outline: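 1 mg of compound held in i.v. vehicle (DMSO/Tween 80/normal saline, 0.5:0.4:1.6 v/v/v). Degradation followed by silica TLC (CHCl3/MeOH 10:1) and confirmed by reversed-phase HPLC.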

[11] = Stability in mouse assessed as half life; assay type: ADME, organism-based; conditions: in vivo
MX1 [12] = assay: Antitumor activity in human MX1 cells xenografted mouse assessed as complete tumor remission at 30 mg/kg, iv administered in Q2D x 5 schedule; assay type: functional, organism-based; parameters: dose 30 mg/kg
Mus musculus [13] = assay: Toxicity against human MX1 cells xenografted mouse assessed as body weight loss at 30 mg/kg, iv administered in Q2D x 5 schedule; assay type: organism-based; parameters: dose 30 mg/kg, route intravenous; conditions: in vivo; outline: as §4
MX1 [14] = assay: Antitumor activity in human MX1 cells xenografted mouse assessed as complete tumor remission at 75 mg/kg, iv administered in Q2D x 8 schedule; assay type: functional, organism-based; parameters: dose 75 mg/kg
Mus musculus [15] = assay: Toxicity against human MX1 cells xenografted mouse assessed as body weight loss at 75 mg/kg, iv administered in Q2D x 8 schedule; assay type: organism-based; parameters: dose 75 mg/kg, route intravenous; conditions: in vivo
NCI-H1299 = assay: Induction of DNA interstrand cross linking in 20 Gy irradiated human H1299 cells at 200 uM after 1 hr by comet assay; assay type: functional
Outline: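 H1299 cells (2 × 10^5) plated and grown for 32 h at 37 °C in 5% CO2, then drug-treated for 1 h. Cells given 20 Gy irradiation and embedded in 1.2% low-melting agarose for a modified comet assay under subdued light. Tail moment scored in 100 cells. Cross-linking % = [1 − (TMdi−TMcu)/(TMci−TMcu)] × 100. Three experiments, mean ± SD.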

Compound	Ratio IC50 (CCRF-CEM [1])	IC50 (MX1 [2]) [nM]	IC50 (CCRF-CEM [3]) [nM]	IC50 (CCRF-CEM [4]) [nM]	IC50 (HCT-116) [nM]	Ratio IC50 (CCRF-CEM [5])	IC50 (CCRF-CEM [6]) [nM]	Activity (MX1 [7])	Activity (MX1 [8])	Activity (Mus musculus [9]) [%]	half-life [10] [days]	half-life [11] [days]	Activity (MX1 [12])	Activity (Mus musculus [13]) [%]	Activity (MX1 [14])	Activity (Mus musculus [15]) [%]	Activity (NCI-H1299) [%]
COc1ccc(Nc2c3ccccc3nc3c(C)cccc23)cc1NC(=O)Nc1ccc(N(CCCl)CCCl)cc1	1.25	367	9.2	24.6	74.9	2.76	11.5										
Cc1ccc(NC(=O)Nc2ccc(N(CCCl)CCCl)cc2)cc1Nc1c2ccccc2nc2c(C)cccc12	2.02	589	11.4	24.5	158	2.15	23										
COc1cc(NC(=O)Nc2ccc(N(CCCl)CCCl)cc2)cc(Nc2c3ccccc3nc3c(C(=O)NCCN(C)C)cccc23)c1	2.29	638	13.2	951	110	72	30.2										
O=C(Nc1ccc(N(CCCl)CCCl)cc1)Nc1cc(CO)cc(Nc2c3ccccc3nc3ccccc23)c1	304	369			216		17200	Active	inactive	10	55						
OCc1cc(Nc2c3ccccc3nc3ccccc23)cc(OCCN(CCCl)CCCl)c1	0.96		3.33	12.8	6.5	3.84	3.2					< 0.0174					
Cc1cccc2c(Nc3cc(CO)cc(NC(=O)Nc4ccc(N(CCCl)CCCl)cc4)c3)c3ccccc3nc12	12.7	125	31.1	1790	263	57.5	394				59		Active	10			
Cc1ccc(Nc2c3ccccc3nc3ccccc23)cc1NC(=O)Nc1ccc(N(CCCl)CCCl)cc1	2.08	584	16.7	33.4	264	2	34.7										
Cc1cc(NC(=O)Nc2ccc(N(CCCl)CCCl)cc2)cc(Nc2c3ccccc3nc3ccccc23)c1	2.72	529	141	593	816	4.2	384								Active	10	
Cc1ccc(NC(=O)Nc2ccc(N(CCCl)CCCl)cc2)cc1Nc1c2cccc(C)c2nc2c(C(=O)NCCN(C)C)cccc12	14.7	60.1	11.9	303	60	25.4	176										
O=C(Nc1ccc(N(CCCl)CCCl)cc1)Nc1c2ccccc2nc2ccccc12	1.68	810	229	378	900	1.65	385										
CC(=O)O[C@H]1C(=O)[C@@]2(C)[C@H]([C@H](OC(=O)c3ccccc3)[C@]3(O)C[C@H](OC(=O)[C@H](O)[C@@H](NC(=O)c4ccccc4)c4ccccc4)C(C)=C1C3(C)C)[C@]1(OC(C)=O)CO[C@@H]1C[C@@H]2O [PACLITAXEL]	330	35	1.3	1270	1.3	980											
COc1cc(NC(=O)Nc2ccc(N(CCCl)CCCl)cc2)cc(Nc2c3ccccc3nc3ccccc23)c1	1.34	1110	37.5	54.8	496	1.46	50.4										
COc1ccc(Nc2c3ccccc3nc3ccccc23)cc1NC(=O)Nc1ccc(N(CCCl)CCCl)cc1	4.39	1200	7.7	54.9	256	7.13	33.8										
COc1ccc(NC(=O)Nc2ccc(N(CCCl)CCCl)cc2)cc1Nc1c2ccccc2nc2c(C)cccc12	1.93	1810	29.7	30.6	571	1.3	57.4										
CC[C@]1(O)C[C@@H]2CN(CCc3c([nH]c4ccccc34)[C@@](C(=O)OC)(c3cc4c(cc3OC)N(C)[C@H]3[C@@](O)(C(=O)OC)[C@H](OC(C)=O)[C@]5(CC)C=CCN6CC[C@]43[C@@H]65)C2)C1 [VINBLASTINE]		2.9			1.8												
COc1cc(NC(=O)Nc2ccc(N(CCCl)CCCl)cc2)cc(Nc2c3ccccc3nc3c(C)cccc23)c1	1.68	868	29.6	43.3	242	1.46	49.8										
COc1ccc(NC(=O)Nc2ccc(N(CCCl)CCCl)cc2)cc1Nc1c2ccccc2nc2ccccc12	1.33	591	44.2	54.8	188	1.24	58.8										
N[C@@H](Cc1ccc(N(CCCl)CCCl)cc1)C(=O)O [MELPHALAN]																	47.3
